Measured values from ChEMBL document CHEMBL2384924, “Antagonists for the orphan G-protein-coupled receptor GPR55 based on a coumarin scaffold” (J Med Chem, 2013).
pIC50, pKi: −log10 of the molar value. Active and inactive are the calls of the source.

How the values were obtained:
[1] = biological target: T1, G-protein coupled receptor 55 (Homo sapiens, UniProt Q9Y2T6); assay: Agonist activity at human GPR55 transfected in CHO cells at 10 uM after 90 mins by beta-arrestin translocation assay; format: cell-based
How it was run: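 CHO cells stably expressing human GPR55 (β-galactosidase fragment complementation) were seeded at 20,000 cells/well in Opti-MEM with 2% FCS for 24 h at 37°C. Compound was diluted in PBS with 10% DMSO and 0.1% BSA, screened at 10 µM and incubated 90 min at 37°C. Galacton-Star/Emerald-II/lysis buffer (1:5:19) was added for 60 min at RT, then luminescence was read. Response is relative to 1 µM LPI (100%).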

Cannabinoid receptor 2 [2] = biological target: T2, Cannabinoid receptor 2 (Homo sapiens, UniProt P34972); assay: Displacement of [3H]-CP55,940 from human CB2 receptor transfected in CHOK1 cells at 10 uM; format: cell-based; settings: CHO-K1
How it was run: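 Competition binding used membranes from CHO cells stably expressing human CB2 (1 µg protein per vial) and [3H]CP55,940 at 0.1 nM final. Compound stocks were in DMSO (2.5% final). Compound was tested at 10 µM as % inhibition of radioligand binding. Three independent experiments in duplicate.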

Cannabinoid receptor 2 [3] = biological target: T2, Cannabinoid receptor 2; assay: Displacement of [3H]-CP55,940 from human CB2 receptor transfected in CHOK1 cells; format: cell-based, CHO-K1
How it was run: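 CHO cells stably expressing human CB2 supplied the membranes, 1 µg protein per vial. Compounds were screened at 10 µM, and full competition curves were run where inhibition was about 50% or more. Three independent experiments in duplicate.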

Cannabinoid receptor 1 [4] = biological target: T3, Cannabinoid receptor 1 (Homo sapiens, UniProt P21554); assay: Displacement of [3H]-CP55,940 from human CB1 receptor transfected in CHOK1 cells at 10 uM; format: cell-based; settings: CHO-K1
How it was run: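 Human CB1 from membrane preparations of stably transfected CHO cells, 25 µg protein per vial. Competition with [3H]CP55,940 at 0.1 nM final, with test compound at 10 µM, read as % inhibition of radioligand binding. Final DMSO 2.5%. Three independent experiments in duplicate.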

Cannabinoid receptor 1 [5] = biological target: T3, Cannabinoid receptor 1; assay: Displacement of [3H]-CP55,940 from human CB1 receptor transfected in CHOK1 cells; format: cell-based, CHO-K1
[6] = biological target: T4, N-arachidonyl glycine receptor (Homo sapiens) (UniProt Q14330); assay: Antagonist activity at human GPR18 transfected in CHO cells assessed as delta9-THC-induced beta-arrestin recruitment at 10 uM incubated 60 mins prior to delta9-THC addition by beta-arrestin translocation assay; format: cell-based; set-up: scale not given: the % may be the effect or the level left
T4 sequence (whole entry): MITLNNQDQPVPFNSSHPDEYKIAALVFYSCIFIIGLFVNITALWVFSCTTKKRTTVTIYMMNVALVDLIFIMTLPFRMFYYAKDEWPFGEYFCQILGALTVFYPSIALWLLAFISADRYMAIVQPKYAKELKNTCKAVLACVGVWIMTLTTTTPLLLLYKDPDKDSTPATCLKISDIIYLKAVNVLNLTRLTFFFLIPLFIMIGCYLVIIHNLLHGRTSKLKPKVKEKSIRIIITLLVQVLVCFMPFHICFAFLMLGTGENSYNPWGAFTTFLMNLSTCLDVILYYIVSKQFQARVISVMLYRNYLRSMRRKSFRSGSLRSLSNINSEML
How it was run: (§1)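 CHO cells stably expressing human GPR18 were seeded at 20,000 cells/well for 24 h at 37°C. Compound in PBS/10% DMSO/0.1% BSA was added 60 min before the GPR18 agonist 3 at 10 µM. The supplier's detection reagent was used, and luminescence was read after 60 min at RT. Screening was at 10 µM (% inhibition); IC50 from concentration-inhibition curves. Three independent experiments in duplicate.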

[7] = biological target: T5, N-arachidonyl glycine receptor (Homo sapiens, UniProt Q14330); assay: Antagonist activity at human GPR18 transfected in CHO cells assessed as delta9-THC-induced beta-arrestin recruitment incubated 60 mins prior to delta9-THC addition by beta-arrestin translocation assay; format: cell-based; how it was run: as §1
T5 sequence (Q14330 whole entry): T4 sequence (whole entry)

[8] = biological target: T1, G-protein coupled receptor 55; assay: Antagonist activity at human GPR55 transfected in CHO cells assessed as inhibition of LPI-induced beta-arrestin recruitment at 10 uM incubated 60 mins prior to LPI addition by beta-arrestin translocation assay; format: cell-based; set-up: scale not given: the % may be the effect or the level left
How it was run: (§2)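 CHO cells stably expressing human GPR55 were seeded at 20,000 cells/well for 24 h at 37°C. Compound in PBS/10% DMSO/0.1% BSA was added 60 min before 1 µM LPI. Galacton-Star/Emerald-II/lysis buffer (pH 8) was applied for 60 min at RT, with luminescence read-out. Screening was at 10 µM (% inhibition). IC50 was measured where inhibition exceeded 60%. Three independent experiments in duplicate.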

[9] = biological target: T1, G-protein coupled receptor 55; assay: Antagonist activity at human GPR55 transfected in CHO cells assessed as inhibition of LPI-induced beta-arrestin recruitment incubated 60 mins prior to LPI addition by beta-arrestin translocation assay; format: cell-based; how it was run: as §2
Cannabinoid receptor 1 [10] = biological target: T3, Cannabinoid receptor 1; assay: Antagonist activity at human CB1 receptor expressed in CHOK1 cells assessed as inhibition of forskolin-stimulated cAMP level at 10 uM; format: functional, cell-based; settings: CHO-K1
Cannabinoid receptor 2 [11] = biological target: T2, Cannabinoid receptor 2; assay: Agonist activity at human CB2 receptor expressed in CHOK1 cells assessed as […] of forskolin-stimulated cAMP level at 10 uM; format: functional, cell-based; settings: CHO-K1
Cannabinoid receptor 2 [12] = biological target: T2, Cannabinoid receptor 2; assay: Antagonist activity at human CB2 receptor expressed in CHOK1 cells assessed as inhibition of forskolin-stimulated cAMP level at 10 uM; format: functional, cell-based; settings: CHO-K1
Cannabinoid receptor 1 [13] = biological target: T3, Cannabinoid receptor 1; assay: Agonist activity at human CB1 receptor expressed in CHOK1 cells assessed as […] of forskolin-stimulated cAMP level at 10 uM; format: functional, cell-based; settings: CHO-K1

T3 sequence (P21554 whole entry): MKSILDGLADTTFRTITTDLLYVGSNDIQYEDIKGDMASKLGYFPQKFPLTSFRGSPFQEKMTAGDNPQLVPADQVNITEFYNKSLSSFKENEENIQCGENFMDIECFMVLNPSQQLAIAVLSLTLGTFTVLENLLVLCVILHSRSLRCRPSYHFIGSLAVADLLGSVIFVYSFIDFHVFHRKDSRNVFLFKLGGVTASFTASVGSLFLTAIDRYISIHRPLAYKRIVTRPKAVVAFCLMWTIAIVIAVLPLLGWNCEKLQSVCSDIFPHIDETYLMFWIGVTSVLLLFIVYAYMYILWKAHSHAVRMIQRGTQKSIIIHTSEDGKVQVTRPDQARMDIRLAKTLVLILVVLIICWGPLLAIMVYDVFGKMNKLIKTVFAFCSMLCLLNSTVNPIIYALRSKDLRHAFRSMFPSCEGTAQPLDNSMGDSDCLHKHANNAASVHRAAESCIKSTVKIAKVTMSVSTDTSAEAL
T2 sequence (P34972 whole entry): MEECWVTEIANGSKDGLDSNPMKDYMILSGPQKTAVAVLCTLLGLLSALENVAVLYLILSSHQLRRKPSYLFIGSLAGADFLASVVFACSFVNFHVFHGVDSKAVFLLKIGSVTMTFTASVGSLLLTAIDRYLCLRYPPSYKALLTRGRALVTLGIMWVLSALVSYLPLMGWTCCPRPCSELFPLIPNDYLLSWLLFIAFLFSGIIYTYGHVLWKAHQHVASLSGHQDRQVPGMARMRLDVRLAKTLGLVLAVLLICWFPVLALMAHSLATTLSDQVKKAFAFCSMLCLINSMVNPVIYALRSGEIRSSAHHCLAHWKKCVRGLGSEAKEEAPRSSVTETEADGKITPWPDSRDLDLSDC
T1 sequence (Q9Y2T6 whole entry, the tested form may be a part): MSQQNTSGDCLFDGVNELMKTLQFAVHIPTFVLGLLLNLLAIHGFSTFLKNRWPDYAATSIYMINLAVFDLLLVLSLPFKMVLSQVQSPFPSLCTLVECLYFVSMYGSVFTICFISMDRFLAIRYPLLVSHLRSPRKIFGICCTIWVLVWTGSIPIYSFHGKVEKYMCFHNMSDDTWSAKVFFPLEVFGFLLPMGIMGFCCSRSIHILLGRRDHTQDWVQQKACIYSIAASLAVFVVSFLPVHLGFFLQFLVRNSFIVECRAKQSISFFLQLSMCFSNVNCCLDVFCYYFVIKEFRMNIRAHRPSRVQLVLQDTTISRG

Row | SMILES | Activity [1] | Activity (Cannabinoid receptor 2 [2]) [%] | pKi (Cannabinoid receptor 2 [3]) | Activity (Cannabinoid receptor 1 [4]) [%] | pKi (Cannabinoid receptor 1 [5]) | Activity [6] [%] | pIC50 [7] | Activity [8] [%] | pIC50 [9] | inhibition (Cannabinoid receptor 1 [10]) | Activity (Cannabinoid receptor 2 [11]) | inhibition (Cannabinoid receptor 2 [12]) | Activity (Cannabinoid receptor 1 [13])
1 | CCCCC1(c2cc(OC)c3cc(Cc4ccccc4OC)c(=O)oc3c2)CCCCC1 | inactive | 45 | ≤ 5.00 | 42 | ≤ 5.00 | 33 | < 5.00 | 44 | < 5.00 | – | – | – | –
2 | COc1c(C)c(C)c2oc(=O)c(Cc3ccc(F)cc3)cc2c1C | inactive | – | 5.83 | 49 | 5.00 | 32 | < 5.00 | – | 4.87 | – | – | – | –
3 | CCCCCc1cc(OC)c2cc(Cc3ccc(Cl)cc3)c(=O)oc2c1 | inactive | – | 6.24 | – | 6.21 | 50 | 5.00 | – | 5.48 | Active | Active | – | –
4 | CCCCCCCC(C)(C)c1cc(OC)c2cc(Cc3ccccc3OC)c(=O)oc2c1 | inactive | 47 | – | 51 | – | 33 | < 5.00 | 31 | < 5.00 | – | – | – | –
5 | CCCCCc1cc(O)c2cc(Cc3cccc(O)c3)c(=O)oc2c1 | inactive | – | – | – | – | 27 | < 5.00 | – | 4.97 | Active | – | Active | –
6 | CCCCCCC(C)(C)c1cc(O)c2cc(Cc3ccccc3)c(=O)oc2c1 | inactive | – | – | – | – | – | 5.09 | – | 6.45 | – | Active | – | Active
7 | COc1cc(C)cc2oc(=O)c(Cc3ccccc3)cc12 | inactive | – | ≤ 5.00 | 45 | ≤ 5.00 | 24 | < 5.00 | – | 5.17 | – | – | – | –
8 | COc1c(C)c(C)c2oc(=O)c(Cc3ccccc3)cc2c1C | inactive | – | 5.75 | 42 | ≤ 5.00 | 46 | ≤ 5.00 | – | 4.89 | – | – | – | –
9 | CCCCCc1cc(OC)c2cc(Cc3ccccc3OC)c(=O)oc2c1 | inactive | – | – | – | – | 20 | < 5.00 | – | 5.20 | – | Active | – | Active
10 | COc1ccccc1Cc1cc2c(C)ccc(C)c2oc1=O | inactive | – | 5.17 | 16 | < 5.00 | 0 | < 5.00 | – | 5.15 | – | – | – | –
11 | COc1cccc(Cc2cc3c(OC)cc(Br)cc3oc2=O)c1 | inactive | – | – | 38 | – | 31 | < 5.00 | – | 5.40 | – | – | – | –
12 | Cc1cc2c(C(C)C)ccc(C)c2oc1=O | inactive | 0 | < 5.00 | 26 | < 5.00 | 11 | < 5.00 | – | 5.46 | – | – | – | –
13 | Cc1ccc(C(C)C)c2cc(Cc3ccccc3O)c(=O)oc12 | inactive | 24 | – | 31 | – | 32 | < 5.00 | – | 5.75 | – | – | – | –
14 | CCCCC1(c2cc(O)c3cc(Cc4ccccc4O)c(=O)oc3c2)CCCCC1 | inactive | – | – | – | – | 59 | ≤ 5.00 | – | 6.02 | – | Active | – | –
15 | Cc1c(O)c(C)c2cc(Cc3ccccc3)c(=O)oc2c1C | inactive | – | 5.47 | 21 | < 5.00 | 16 | < 5.00 | – | 5.03 | – | – | – | –
16 | Cc1c(O)c(C)c2cc(Cc3ccc(F)cc3)c(=O)oc2c1C | inactive | – | 6.35 | 34 | < 5.00 | 47 | ≤ 5.00 | – | 4.99 | – | – | – | –
17 | CCCCCc1cc(OC)c2cc(Cc3ccccc3C)c(=O)oc2c1 | inactive | – | – | – | – | 34 | < 5.00 | – | 5.29 | Active | Active | – | –
18 | Cc1ccc(C(C)C)c2cc(Cc3ccccc3)c(=O)oc12 | inactive | 24 | < 5.00 | 24 | < 5.00 | 12 | < 5.00 | – | 5.27 | – | – | – | –
19 | CCCCCCC(C)(C)c1cc(O)c2cc(Cc3ccccc3O)c(=O)oc2c1 | inactive | – | – | – | – | – | 4.80 | – | 6.58 | – | Active | – | –
20 | Cc1ccccc1Cc1cc2c(C)c(O)c(C)c(C)c2oc1=O | inactive | – | 5.81 | 45 | ≤ 5.00 | 38 | < 5.00 | – | 5.29 | – | – | – | –
21 | CCCCC1(c2cc(O)c3cc(Cc4ccccc4O)c(=O)oc3c2)CCCC1 | inactive | – | – | – | – | 57 | – | – | 6.07 | – | Active | – | –
